Results taken from ChEMBL document CHEMBL1129338, “Inhibitors of acyl-CoA:cholesterol O-acyltransferase. synthesis and pharmacological activity of (+/-)-2-dodecyl-alpha-phenyl-N-(2,4,6-trimethoxyphenyl)-2H-tetrazole-5- acetamide and structurally related tetrazole amide derivatives” (J Med Chem, 1996).

Experiments:
Rattus norvegicus [1] = experiment: Change in total cholesterol in Chronic Cholesterol-Fed rat model at dose 30 mg/kg; format: functional
Method in brief: (§1)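 Rats ate a high-fat, high-cholesterol diet for 14 days. During the second week they received the test compound daily by gavage at 30 mg/kg, in a carboxymethylcellulose/Tween-20 aqueous vehicle. Plasma lipids (total cholesterol, HDL-C, non-HDL-C) were read as percent change.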

Oryctolagus cuniculus [2] = experiment: Oral bioactivity expressed as %inhibition after 4 hours of drug administration (dose 50 mg/kg) in rabbit bioassay; format: functional
Method in brief: (§2)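 Plasma was taken before dosing and at 1, 2 and 4 h. Plasma (0.2 mL) was hexane-extracted, dried and redissolved in chloroform/methanol 2:1. It was then tested for ACAT inhibition in the liver microsomal assay alongside spiked standards and a 2.5 µM CI-976 reference.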

[3] = target: T1, Sterol O-acyltransferase 1 (Mus musculus) (UniProt Q61263); experiment: In vitro inhibitory activity against acyl coenzyme A:cholesterol acyltransferase 1 in cell culture assay using murine IC-21 macrophages at 0.1 uM
T1 sequence (whole entry): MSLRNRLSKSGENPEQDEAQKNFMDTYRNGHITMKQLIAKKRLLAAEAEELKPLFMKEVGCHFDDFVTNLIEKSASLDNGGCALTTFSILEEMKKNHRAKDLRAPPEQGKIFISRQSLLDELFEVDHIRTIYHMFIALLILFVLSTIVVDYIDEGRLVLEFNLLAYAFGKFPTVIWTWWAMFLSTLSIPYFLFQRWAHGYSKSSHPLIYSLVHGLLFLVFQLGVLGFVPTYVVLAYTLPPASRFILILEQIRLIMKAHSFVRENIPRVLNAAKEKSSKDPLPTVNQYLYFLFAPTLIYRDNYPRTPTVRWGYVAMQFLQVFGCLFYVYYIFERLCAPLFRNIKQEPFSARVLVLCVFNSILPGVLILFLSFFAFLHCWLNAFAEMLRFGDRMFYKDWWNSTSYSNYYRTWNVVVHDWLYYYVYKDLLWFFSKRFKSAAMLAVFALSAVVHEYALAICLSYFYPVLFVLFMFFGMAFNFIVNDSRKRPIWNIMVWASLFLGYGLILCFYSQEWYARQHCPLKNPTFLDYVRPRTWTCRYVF
Method in brief: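 IC-21 mouse macrophages were preincubated 16 h in serum-free DMEM with 20 µM albumin and phosphatidylserine/cholesterol vesicles. The vesicles were sonicated in 150 mM NaCl, 5 mM MOPS, 1 mM EDTA, pH 7.4, and filter-sterilized. Medium was then replaced with serum-free DMEM containing the compound in DMSO at 0.1 µM. Percent inhibition was read, with cell protein measured by the Lowry method.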

Rattus norvegicus [4] = experiment: Percent change in total cholesterol (TC) in cholic acid (0.5%)-, cholesterol (1.5%) -, and peanut oil (5.5%)- fed rats at a dose 30 mg/kg.; format: functional
Rattus norvegicus [5] = experiment: Percent change in non High Density Lipoproteins (HDL) in Chronic Cholesterol -Fed rat model at a dose 30 mg/kg
[6] = target: T2, Sterol O-acyltransferase 1 (Rattus norvegicus, UniProt O70536); experiment: In vitro inhibitory activity against acyl coenzyme A:cholesterol acyltransferase 1 of liver microsomes isolated from cholesterol-fed rats.
T2 sequence (O70536 whole entry): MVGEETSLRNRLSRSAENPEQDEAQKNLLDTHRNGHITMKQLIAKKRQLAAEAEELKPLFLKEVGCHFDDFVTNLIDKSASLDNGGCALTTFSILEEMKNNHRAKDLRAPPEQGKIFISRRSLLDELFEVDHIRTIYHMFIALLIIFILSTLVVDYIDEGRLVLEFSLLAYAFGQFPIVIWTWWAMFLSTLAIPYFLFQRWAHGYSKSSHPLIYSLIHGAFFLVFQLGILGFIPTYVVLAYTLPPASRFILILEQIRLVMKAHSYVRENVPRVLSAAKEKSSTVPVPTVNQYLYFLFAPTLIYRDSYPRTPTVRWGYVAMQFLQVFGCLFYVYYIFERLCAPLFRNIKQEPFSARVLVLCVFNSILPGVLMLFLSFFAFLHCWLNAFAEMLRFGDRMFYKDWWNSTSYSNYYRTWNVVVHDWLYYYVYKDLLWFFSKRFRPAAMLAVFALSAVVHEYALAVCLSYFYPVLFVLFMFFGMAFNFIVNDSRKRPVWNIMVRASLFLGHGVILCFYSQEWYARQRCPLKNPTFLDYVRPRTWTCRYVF
Method in brief: (§3)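 ACAT inhibition was measured in hepatic microsomes isolated from cholesterol-fed rats. Each determination was run in triplicate, and IC50 was reported.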

Rattus norvegicus [7] = experiment: Percent change in High Density Lipoproteins (HDL) in Chronic Cholesterol -Fed rat model at a dose 30 mg/kg; format: functional; method in brief: as §1
Rattus norvegicus [8] = experiment: Percent change in total cholesterol (TC) in cholic acid (0.5%) - cholesterol (1.5% - peanut oil (5.5%) - fed rats at a dose 30 mg/kg; format: functional
Oryctolagus cuniculus [9] = experiment: Dose response in cholesterol fed rabbit after oral administration; format: functional
Method in brief: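 Cholesterol-fed rabbit model with oral dosing across a dose series, 8 animals per dose. Plasma cholesterol reduction was averaged at each dose. ED50, the dose lowering plasma total cholesterol 50%, was calculated from these mean responses with the median-effect equation.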

Rattus norvegicus [10] = experiment: % change in total cholesterol in Chronic Cholesterol-Fed rat model at dose 30 mg/kg; format: functional; method in brief: as §1
Oryctolagus cuniculus [11] = experiment: Oral bioactivity expressed as %inhibition after 4 hours of drug administration (dose 25 mg/kg) in rabbit bioassay; format: functional; method in brief: as §2
Rattus norvegicus [12] = experiment: Effective dose to lower nonHDL-C in a cholesterol fed rat model in vivo; format: functional
Oryctolagus cuniculus [13] = experiment: % change in total cholesterol(TC) versus progression control (PC) with out drug intervention in chronic cholesterol-fed rabbit model at a dose of 25 mg/kg; format: functional
Method in brief: (§4)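 Male New Zealand rabbits (1-1.5 kg) were meal-fed 50 g/day of chow with 0.5% cholesterol, 3% coconut oil and 3% peanut oil. After 1 week, compound was added to the diet for 2 weeks at 5 or 25 mg/kg. Plasma total cholesterol came from cardiac blood of fasted animals after nitrogen asphyxiation. It was compared with cholesterol-fed progression controls or with T0, the start of drug intervention, when plasma cholesterol was taken 24 h after the drug meal.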

[14] = target: T2, Sterol O-acyltransferase 1; experiment: Inhibitory concentration against Acyl coenzyme A:cholesterol acyltransferase 1 from rat liver; method in brief: as §3
Oryctolagus cuniculus [15] = experiment: Percent change in total cholesterol(TC) versus (T0)- at which drug intervention begins at a dose of 25 mg/kg in the chronic cholesterol-fed rabbit model; format: functional; method in brief: as §4
[16] = test system: Acyl-CoA:cholesterol acyltransferase (Rattus norvegicus); experiment: Ability to reduce cholesterol absorption, i.e. the appearance of lymph cholesteryl ester at a dose of 10 mg/kg
[17] = target: T3, Acyl-CoA:cholesterol acyltransferase (Oryctolagus cuniculus, UniProt Q95214); experiment: Inhibitory concentration against Acyl coenzyme A:cholesterol acyltransferase 1 from rabbit intestine
T3 sequence (Q95214 whole entry): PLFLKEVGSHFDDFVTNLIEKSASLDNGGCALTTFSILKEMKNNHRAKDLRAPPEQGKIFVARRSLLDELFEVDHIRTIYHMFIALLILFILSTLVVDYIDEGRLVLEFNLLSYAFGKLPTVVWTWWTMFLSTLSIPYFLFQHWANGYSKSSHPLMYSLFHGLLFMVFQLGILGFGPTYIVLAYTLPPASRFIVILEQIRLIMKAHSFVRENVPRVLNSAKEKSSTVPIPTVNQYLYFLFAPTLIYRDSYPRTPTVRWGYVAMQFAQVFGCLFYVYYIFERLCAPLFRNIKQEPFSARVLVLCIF

Oryctolagus cuniculus [18] = experiment: % change in total cholesterol(TC) versus progression control (PC) with out drug intervention in chronic cholesterol-fed rabbit model at a dose of 5 mg/kg; format: functional; method in brief: as §4
[19] = target: Sterol O-acyltransferase 1 (Mus musculus) (UniProt Q61263); experiment: Percent change of compound against Acyl coenzyme A:cholesterol acyltransferase 1 in cell culture assay using murine IC-21 macrophages at 0.1(uM)
Oryctolagus cuniculus [20] = experiment: % change in total cholesterol(TC) versus (T0)- at which drug intervention begins at a dose of 5 mg/kg in chronic cholesterol-fed rabbit model; format: functional; method in brief: as §4
Rattus norvegicus [21] = experiment: In vitro percent decrease in cholesterol activity at 30 mg/kg in acute rat screen; format: functional; details: in the assay text read “In vivo” for “In vitro”
Method in brief: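 Rats received a single gavage dose of 30 mg/kg, suspended in carboxymethylcellulose/Tween-20 in water, followed by one high-fat, high-cholesterol meal. The read-out was inhibition of the overnight rise in plasma total cholesterol, as percent change.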

Oryctolagus cuniculus [22] = experiment: Change in total cholesterol(TC) versus progression control (PC) with out drug intervention in chronic cholesterol-fed rabbit model at a dose of 5 mg/kg; format: functional; method in brief: as §4
Oryctolagus cuniculus [23] = experiment: Change in total cholesterol(TC) versus (T0)- at which drug intervention begins at a dose of 5 mg/kg in chronic cholesterol-fed rabbit model; format: functional; method in brief: as §4
[24] = target: T4, Acyl-CoA:cholesterol acyltransferase (Oryctolagus cuniculus) (UniProt Q95214); details: at 25 mg/kg
T4 sequence (whole entry): T3 sequence (Q95214 whole entry)

[25] = target: T4, Acyl-CoA:cholesterol acyltransferase (Oryctolagus cuniculus); details: 25 mg/kg
Oryctolagus cuniculus [26] = experiment: Change in total cholesterol(TC) versus progression control (PC) with out drug intervention in chronic cholesterol-fed rabbit model at a dose of 25 mg/kg; format: functional; method in brief: as §4

SMILES	inhibition in vivo at 50 mg/kg (Oryctolagus cuniculus [2]) [%]	inhibition [3] [%]	Change (Rattus norvegicus [4]) [%]	Change (Rattus norvegicus [5]) [%]	IC50 [6] [nM]	Change (Rattus norvegicus [7]) [%]	inhibition in vivo at 25 mg/kg (Oryctolagus cuniculus [11]) [%]	Change (Oryctolagus cuniculus [13]) [%]	Change (Oryctolagus cuniculus [18]) [%]	other results
C=CCCCCCCCCCCn1nnc(C(C(=O)Nc2c(OC)cc(OC)cc2OC)c2ccccc2)n1 (stereo not given)	37	37	<63	<58	25	98	–	–	–	Change (Rattus norvegicus [1]): <52%
CCCCCCCCCCCCn1nnc(C(C)C(=O)Nc2c(OC)cc(OC)cc2OC)n1 (stereo not given)	–	49	–	–	31	–	–	–	–	Change (Rattus norvegicus [8]): <55%
CCCCCCCCCCCCn1nnc(C(C(=O)Nc2c(OC)cc(OC)cc2OC)c2ccccc2)n1 (stereo not given)	4	40	<63	<68	23	83	0	<78	<71	ED50 (Oryctolagus cuniculus [9]): 0.1 mg/kg; Change (Rattus norvegicus [10]): <60%; ED50 (Rattus norvegicus [12]): 6.4 mg/kg; IC50 [14]: 23 nM; Change (Oryctolagus cuniculus [15]): <38%; Reduction [16]: 79%; IC50 [17]: 8 nM
C=CCCCCCCCCCn1nnc(C(C(=O)Nc2c(OC)cc(OC)cc2OC)c2ccccc2)n1 (stereo not given)	26	54	<56	<77	54	102	–	–	–	Change (Rattus norvegicus [1]): <72%
CCCCCCCCCCCCn1nnc(C(=O)Nc2c(OC)cc(OC)cc2OC)n1	–	–	–	–	35600	–	–	–	–	Change [19]: 21%
CCCCCCCCCCCCc1nnn(C(C(=O)Nc2c(OC)cc(OC)cc2OC)c2ccccc2)n1 (stereo not given)	–	52	<65	–	21	–	0	<68	<63	Change (Oryctolagus cuniculus [20]): <11%; Decrease (Rattus norvegicus [21]): 65%
CCCCCCCCCCCCc1nnn(C(C(=O)Nc2c(C(C)C)cccc2C(C)C)c2ccccc2)n1 (stereo not given)	–	67	<77	–	15	50	91	<68	<55	Change (Oryctolagus cuniculus [20]): 18%; Decrease (Rattus norvegicus [21]): 77%; Change (Oryctolagus cuniculus [15]): <20%
CCCCCCCCCCC(C)(C)C(=O)Nc1c(OC)cc(OC)cc1OC [CL-976]	–	–	–	–	–	–	–	–	–	Change (Oryctolagus cuniculus [22]): <28%; ED50 (Oryctolagus cuniculus [9]): 21.8 mg/kg; Change (Oryctolagus cuniculus [23]): 96%; inhibition [24]: 45%; Change [25]: 19%; ED50 (Rattus norvegicus [12]): 19 mg/kg; Change (Oryctolagus cuniculus [26]): <54%
